Measured values collected from several papers.
Each line is one published result; the experiments were not run side by side.
Medium: Caco-2

SMILES	tested at	time	pH	Papp A→B [×10⁻⁶ cm/s]
O=C(COCc1cccnc1)C12CC3CC(CC(C3)C1)C2	20 µM			6.3
CC(C)NCC(O)COc1cccc2ccccc12 (stereo not shown)	5 µM	1 h		19.3
CC(C)NCC(O)COc1cccc2ccccc12 (stereo not shown)				46.5
Nc1nc2c(ncn2COCCO)c(=O)[nH]1	10 µM	2 h	pH 7.4	0.0803
CC#Cc1cncc(-c2ccc3c(c2)[C@@]2(N=C(C)C(N)=N2)[C@]2(CC[C@H](OC)CC2)C3)c1				34.8
COc1cccc2c(-c3ccccc3)cc(-c3ccc(-c4ccc(C(=O)O)cc4)[nH]3)nc12				2.42
COCCc1ccc(OCC(O)CNC(C)C)cc1 (stereo not shown)				16.6
COc1cc(Cl)c(C(=O)N[C@@H](CN[C@H]2CC[C@@H](N)CC2)Cc2ccc(C#N)cc2)cc1-c1ccc(CN[C@H](C)c2ccc(C)cc2)o1	2 µM	2 h	pH 7.2	3.9
Cn1c(S)nc2c1c(=O)n(Cc1ccccc1)c(=O)n2C	10 µM	2 h		10
C=CC(=O)Nc1cc(Nc2nccc(-c3cn(C)c4ccccc34)n2)c(OC)cc1N(C)CCN(C)C			pH 7.4	8.64
CO[C@@H](C[C@H]1C(C)=CC[C@@H]2[C@]3(C)C[C@H](O[C@@H]4O[C@@H](C)[C@H](OC(=O)c5cccc(O)c5)[C@@H](O[C@@H]5O[C@H](CO)[C@@H](O)[C@H](O)[C@H]5NC(C)=O)[C@H]4O)[C@@H](O)C(C)(C)[C@H]3CC[C@]21C)[C@H](N)C(=O)O.O=C(O)C(F)(F)F	5 µM	1 h		0.01
Cn1c(=O)c2c(nc(S)n2C)n(C)c1=O	10 µM	2 h		0.9
Cc1ncsc1-c1ccc(CNC(=O)[C@@H]2C[C@@H](O)CN2C(=O)[C@@H](NC(=O)C2(F)CC2)C(C)(C)C)c(OCCOCCOCCN2CCN(c3cc(-c4ccccc4O)nnc3N)CC2)c1		2 h	pH 7.2	0.11
O=C(O)COc1cccc(Oc2ccc(-c3noc(-c4ccc(O)cc4)n3)cc2)c1		2 h	pH 7.4	5.3
COCCc1ccc(OCC(O)CNC(C)C)cc1 (stereo not shown)			pH 7.4	73.6
COc1cc(F)ccc1-c1ncnc(Nc2cccc(C[S@](C)(=N)=O)c2)n1	2 µM	2 h	pH 7.2	3.5
